Laboratory results as given in ChEMBL document CHEMBL5058577, “EUbOPEN Chemogenomics Library 2 (Multiplex)” (2022).

Tested on: Fibroblast
Assay: Multiplex assay against human fibroblast
Assay type: toxicity, cell-based
Procedure, shortened: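 On a CQ1 microscope at 37°C and 5% CO2, live cells were imaged after compound addition. They had been stained at seeding with Hoechst33342, BioTracker Green Microtubule Cytoskeleton Dye, MitoTracker Red and Annexin V Alexa Fluor 680. CellPathfinder machine-learning gating assigned cells to Hoechst high-intensity objects or normal cells, normal cells to healthy, pyknosed or fragmented nuclei, and pyknosed cells to mitotic or apoptotic. Tubulin, mitochondrial-mass and membrane-permeability phenotypes are per cents of healthy-nucleus cells.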

[1] = 12 h, 1 µM, compound concentration 1 uM, replicate 1
[2] = 12 h, 1 µM, compound concentration 1 uM, replicate 2
[3] = 12 h, 10 µM, compound concentration 10 uM, replicate 1
[4] = 12 h, 10 µM, compound concentration 10 uM, replicate 2
[5] = 24 h, 1 µM, compound concentration 1 uM, replicate 1
[6] = 24 h, 1 µM, compound concentration 1 uM, replicate 2
[7] = 24 h, 10 µM, compound concentration 10 uM, replicate 1
[8] = 24 h, 10 µM, compound concentration 10 uM, replicate 2
[9] = 48 h, 1 µM, compound concentration 1 uM, replicate 1
[10] = 48 h, 1 µM, compound concentration 1 uM, replicate 2
[11] = 48 h, 10 µM, compound concentration 10 uM, replicate 1
[12] = 48 h, 10 µM, compound concentration 10 uM, replicate 2

## CN1C[C@H](C(=O)N[C@]2(C)O[C@@]3(O)[C@@H]4CCCN4C(=O)[C@H](Cc4ccccc4)N3C2=O)C[C@@H]2c3cccc4[nH]cc(c34)C[C@H]21.CS(=O)(=O)O [DIHYDROERGOTAMINE MESYLATE]
[1]
  Population Apoptotic (%): 25%
  Population Fragmented Nuclei (%): 13%
  Population Healthy Nuclei (%): 70%
  Population Hoechst High Intensity Objects (%): 1%
  Population Membrane Permeable-Phenotype (%): 1%
  Population Mitochondria Different-Phenotype (%): 1%
  Population Mitotic Cells (%): 75%
  Population Normal (%): 98%
  Population Pyknosed Nuclei (%): 16%
  Population Tubulin-Different-Phenotype (%): 23%
  Total Cell Count: 127
[2]
  Population Apoptotic (%): 47%
  Population Fragmented Nuclei (%): 32%
  Population Healthy Nuclei (%): 51%
  Population Hoechst High Intensity Objects (%): 7%
  Population Membrane Permeable-Phenotype (%): 6%
  Population Mitochondria Different-Phenotype (%): 5%
  Population Mitotic Cells (%): 52%
  Population Normal (%): 92%
  Population Tubulin-Different-Phenotype (%): 31%
  Total Cell Count: 155
[3]
  Population Apoptotic (%): 57%
  Population Fragmented Nuclei (%): 27%
  Population Healthy Nuclei (%): 65%
  Population Hoechst High Intensity Objects (%): 0%
  Population Membrane Permeable-Phenotype (%): 0%
  Population Mitochondria Different-Phenotype (%): 5%
  Population Mitotic Cells (%): 42%
  Population Normal (%): 100%
  Population Pyknosed Nuclei (%): 7%
  Population Tubulin-Different-Phenotype (%): 8%
  Total Cell Count: 92
[4]
  Population Apoptotic (%): 31%
  Population Fragmented Nuclei (%): 33%
  Population Healthy Nuclei (%): 45%
  Population Hoechst High Intensity Objects (%): 8%
  Population Membrane Permeable-Phenotype (%): 2%
  Population Mitochondria Different-Phenotype (%): 0%
  Population Mitotic Cells (%): 68%
  Population Normal (%): 91%
  Population Pyknosed Nuclei (%): 21%
  Population Tubulin-Different-Phenotype (%): 42%
  Total Cell Count: 114
[5]
  Population Apoptotic (%): 38%
  Population Fragmented Nuclei (%): 14%
  Population Healthy Nuclei (%): 75%
  Population Hoechst High Intensity Objects (%): 1%
  Population Membrane Permeable-Phenotype (%): 0%
  Population Mitochondria Different-Phenotype (%): 0%
  Population Mitotic Cells (%): 61%
  Population Normal (%): 98%
  Population Pyknosed Nuclei (%): 10%
  Population Tubulin-Different-Phenotype (%): 18%
  Total Cell Count: 130
[6]
  Population Apoptotic (%): 47%
  Population Fragmented Nuclei (%): 30%
  Population Healthy Nuclei (%): 56%
  Population Hoechst High Intensity Objects (%): 4%
  Population Membrane Permeable-Phenotype (%): 7%
  Population Mitochondria Different-Phenotype (%): 3%
  Population Mitotic Cells (%): 52%
  Population Normal (%): 95%
  Population Pyknosed Nuclei (%): 13%
  Population Tubulin-Different-Phenotype (%): 50%
  Total Cell Count: 149
[7]
  Population Apoptotic (%): 55%
  Population Fragmented Nuclei (%): 17%
  Population Healthy Nuclei (%): 72%
  Population Hoechst High Intensity Objects (%): 1%
  Population Membrane Permeable-Phenotype (%): 0%
  Population Mitochondria Different-Phenotype (%): 1%
  Population Mitotic Cells (%): 44%
  Population Normal (%): 98%
  Population Pyknosed Nuclei (%): 10%
  Population Tubulin-Different-Phenotype (%): 15%
  Total Cell Count: 89
[8]
  Population Apoptotic (%): 31%
  Population Fragmented Nuclei (%): 35%
  Population Healthy Nuclei (%): 43%
  Population Hoechst High Intensity Objects (%): 5%
  Population Membrane Permeable-Phenotype (%): 6%
  Population Mitochondria Different-Phenotype (%): 0%
  Population Mitotic Cells (%): 68%
  Population Normal (%): 94%
  Population Pyknosed Nuclei (%): 20%
  Population Tubulin-Different-Phenotype (%): 46%
  Total Cell Count: 113
[9]
  Population Apoptotic (%): 57%
  Population Fragmented Nuclei (%): 20%
  Population Healthy Nuclei (%): 68%
  Population Hoechst High Intensity Objects (%): 1%
  Population Membrane Permeable-Phenotype (%): 0%
  Population Mitochondria Different-Phenotype (%): 2%
  Population Mitotic Cells (%): 42%
  Population Normal (%): 98%
  Population Pyknosed Nuclei (%): 10%
  Population Tubulin-Different-Phenotype (%): 30%
  Total Cell Count: 134
[10]
  Population Apoptotic (%): 53%
  Population Fragmented Nuclei (%): 38%
  Population Healthy Nuclei (%): 50%
  Population Hoechst High Intensity Objects (%): 5%
  Population Membrane Permeable-Phenotype (%): 6%
  Population Mitochondria Different-Phenotype (%): 6%
  Population Mitotic Cells (%): 46%
  Population Normal (%): 94%
  Population Pyknosed Nuclei (%): 11%
  Population Tubulin-Different-Phenotype (%): 48%
  Total Cell Count: 139
[11]
  Population Apoptotic (%): 63%
  Population Fragmented Nuclei (%): 21%
  Population Healthy Nuclei (%): 65%
  Population Hoechst High Intensity Objects (%): 3%
  Population Membrane Permeable-Phenotype (%): 1%
  Population Mitochondria Different-Phenotype (%): 3%
  Population Mitotic Cells (%): 36%
  Population Normal (%): 96%
  Population Pyknosed Nuclei (%): 12%
  Population Tubulin-Different-Phenotype (%): 20%
  Total Cell Count: 91
[12]
  Population Apoptotic (%): 76%
  Population Fragmented Nuclei (%): 44%
  Population Healthy Nuclei (%): 44%
  Population Membrane Permeable-Phenotype (%): 11%
  Population Mitochondria Different-Phenotype (%): 5%
  Population Mitotic Cells (%): 23%
  Population Pyknosed Nuclei (%): 10%
  Population Tubulin-Different-Phenotype (%): 55%
  Total Cell Count: 126

## CSc1nc(NC2CCCC2)c([N+](=O)[O-])c(NC2CCCC2)n1 [GS-39783]
[1]
  Population Apoptotic (%): 50%
  Population Fragmented Nuclei (%): 16%
  Population Healthy Nuclei (%): 66%
  Population Hoechst High Intensity Objects (%): 3%
  Population Membrane Permeable-Phenotype (%): 2%
  Population Mitochondria Different-Phenotype (%): 6%
  Population Mitotic Cells (%): 50%
  Population Normal (%): 96%
  Population Pyknosed Nuclei (%): 16%
  Population Tubulin-Different-Phenotype (%): 29%
  Total Cell Count: 137
[2]
  Population Apoptotic (%): 39%
  Population Fragmented Nuclei (%): 28%
  Population Healthy Nuclei (%): 46%
  Population Hoechst High Intensity Objects (%): 5%
  Population Membrane Permeable-Phenotype (%): 10%
  Population Mitochondria Different-Phenotype (%): 10%
  Population Mitotic Cells (%): 60%
  Population Normal (%): 94%
  Population Pyknosed Nuclei (%): 25%
  Population Tubulin-Different-Phenotype (%): 57%
  Total Cell Count: 135
[3]
  Population Apoptotic (%): 54%
  Population Fragmented Nuclei (%): 16%
  Population Healthy Nuclei (%): 62%
  Population Hoechst High Intensity Objects (%): 5%
  Population Membrane Permeable-Phenotype (%): 0%
  Population Mitochondria Different-Phenotype (%): 5%
  Population Mitotic Cells (%): 45%
  Population Normal (%): 94%
  Population Pyknosed Nuclei (%): 21%
  Population Tubulin-Different-Phenotype (%): 39%
  Total Cell Count: 184
[4]
  Population Apoptotic (%): 36%
  Population Fragmented Nuclei (%): 25%
  Population Healthy Nuclei (%): 52%
  Population Hoechst High Intensity Objects (%): 6%
  Population Membrane Permeable-Phenotype (%): 4%
  Population Mitochondria Different-Phenotype (%): 16%
  Population Mitotic Cells (%): 63%
  Population Normal (%): 93%
  Population Tubulin-Different-Phenotype (%): 70%
  Total Cell Count: 165
[5]
  Population Apoptotic (%): 30%
  Population Fragmented Nuclei (%): 12%
  Population Healthy Nuclei (%): 69%
  Population Hoechst High Intensity Objects (%): 2%
  Population Membrane Permeable-Phenotype (%): 3%
  Population Mitochondria Different-Phenotype (%): 4%
  Population Mitotic Cells (%): 69%
  Population Normal (%): 97%
  Population Pyknosed Nuclei (%): 17%
  Population Tubulin-Different-Phenotype (%): 27%
  Total Cell Count: 132
[6]
  Population Apoptotic (%): 32%
  Population Fragmented Nuclei (%): 31%
  Population Healthy Nuclei (%): 44%
  Population Membrane Permeable-Phenotype (%): 10%
  Population Mitochondria Different-Phenotype (%): 12%
  Population Mitotic Cells (%): 67%
  Population Pyknosed Nuclei (%): 23%
  Population Tubulin-Different-Phenotype (%): 60%
  Total Cell Count: 133
[7]
  Population Apoptotic (%): 58%
  Population Fragmented Nuclei (%): 17%
  Population Healthy Nuclei (%): 65%
  Population Hoechst High Intensity Objects (%): 2%
  Population Membrane Permeable-Phenotype (%): 0%
  Population Mitochondria Different-Phenotype (%): 4%
  Population Mitotic Cells (%): 41%
  Population Normal (%): 97%
  Population Pyknosed Nuclei (%): 17%
  Population Tubulin-Different-Phenotype (%): 33%
  Total Cell Count: 172
[8]
  Population Apoptotic (%): 36%
  Population Fragmented Nuclei (%): 25%
  Population Healthy Nuclei (%): 52%
  Population Hoechst High Intensity Objects (%): 7%
  Population Membrane Permeable-Phenotype (%): 6%
  Population Mitochondria Different-Phenotype (%): 10%
  Population Mitotic Cells (%): 63%
  Population Normal (%): 92%
  Population Pyknosed Nuclei (%): 21%
  Population Tubulin-Different-Phenotype (%): 57%
  Total Cell Count: 164
[9]
  Population Apoptotic (%): 70%
  Population Fragmented Nuclei (%): 22%
  Population Healthy Nuclei (%): 69%
  Population Hoechst High Intensity Objects (%): 4%
  Population Membrane Permeable-Phenotype (%): 1%
  Population Mitochondria Different-Phenotype (%): 5%
  Population Mitotic Cells (%): 30%
  Population Normal (%): 95%
  Population Pyknosed Nuclei (%): 7%
  Population Tubulin-Different-Phenotype (%): 29%
  Total Cell Count: 134
[10]
  Population Apoptotic (%): 33%
  Population Fragmented Nuclei (%): 41%
  Population Healthy Nuclei (%): 44%
  Population Hoechst High Intensity Objects (%): 3%
  Population Membrane Permeable-Phenotype (%): 23%
  Population Mitochondria Different-Phenotype (%): 14%
  Population Mitotic Cells (%): 66%
  Population Normal (%): 96%
  Population Pyknosed Nuclei (%): 14%
  Population Tubulin-Different-Phenotype (%): 60%
  Total Cell Count: 129
[11]
  Population Apoptotic (%): 66%
  Population Fragmented Nuclei (%): 19%
  Population Healthy Nuclei (%): 65%
  Population Hoechst High Intensity Objects (%): 2%
  Population Membrane Permeable-Phenotype (%): 1%
  Population Mitochondria Different-Phenotype (%): 5%
  Population Mitotic Cells (%): 33%
  Population Normal (%): 97%
  Population Pyknosed Nuclei (%): 14%
  Population Tubulin-Different-Phenotype (%): 41%
  Total Cell Count: 168
[12]
  Population Apoptotic (%): 60%
  Population Fragmented Nuclei (%): 40%
  Population Healthy Nuclei (%): 46%
  Population Hoechst High Intensity Objects (%): 6%
  Population Membrane Permeable-Phenotype (%): 6%
  Population Mitochondria Different-Phenotype (%): 7%
  Population Mitotic Cells (%): 40%
  Population Normal (%): 93%
  Population Pyknosed Nuclei (%): 13%
  Population Tubulin-Different-Phenotype (%): 60%
  Total Cell Count: 193
